Published values pooled from the literature.
Compare with care: the assays were run in different laboratories.
Organism: Klebsiella pneumoniae
Observed: microbial growth

SMILES	method	strain	time	MIC
O=C(N[C@H](CO)[C@H](O)c1ccc([N+](=O)[O-])cc1)C(Cl)Cl	broth dilution	ATCC43816		4 µg/mL
CC1(C)S[C@@H]2[C@H](NC(=O)[C@H](N)c3ccccc3)C(=O)N2[C@H]1C(=O)O	broth dilution	ATCC700603		8 µg/mL
CCCCCCC#Cc1cncc(-c2nnc(SCc3cc([N+](=O)[O-])cc([N+](=O)[O-])c3)n2CCOC2OC(CN)C(O)C2O)c1 (centres unmarked)	broth dilution	DSM30104		> 64 µg/mL
C[C@H]1COc2c(N3CCN(C)CC3)c(F)cc3c(=O)c(C(=O)O)cn1c23	broth dilution	ATCC43816		< 0.5 µg/mL
CO/N=C(\C(=O)N[C@@H]1C(=O)N2C(C(=O)O)=CCS[C@H]12)c1csc(N)n1	broth dilution	ATCC13883		0.125 µg/mL
Cc1cc(NS(=O)(=O)c2ccc(N)cc2)no1	broth dilution	ATCC43816		64 µg/mL
CCCCCCCCN=c1ccn(CCCCCCCCCCn2ccc(=NCCCCCCCC)cc2)cc1		ATCC4352		0.5 µM
CN(C)[C@@H]1C(O)=C(C(N)=O)C(=O)[C@@]2(O)C(O)=C3C(=O)c4c(O)cccc4[C@@](C)(O)[C@H]3C[C@@H]12	broth dilution	ATCC43816		2 µg/mL
Cc1onc(-c2ccccc2)c1C(=O)N[C@@H]1C(=O)N2[C@@H]1SC(C)(C)[C@@H]2C(=O)O	broth dilution	ATCC700603		8 µg/mL
CC1(C)S[C@@H]2[C@H](NC(=O)[C@H](N)c3ccccc3)C(=O)N2[C@H]1C(=O)O	broth dilution	ATCC43816		172 µM
CC1(C)S[C@@H]2[C@H](NC(=O)[C@H](N)c3ccc(O)cc3)C(=O)N2[C@H]1C(=O)O	broth dilution	ATCC13883		> 64 µg/mL
CCCCCCC#Cc1cncc(-c2nnc(SCc3ccc([N+](=O)[O-])o3)n2CCCN)c1	broth dilution	DSM30104		> 64 µg/mL
CC1(C)S[C@@H]2[C@H](NC(=O)[C@H](N)c3ccccc3)C(=O)N2[C@H]1C(=O)O	broth dilution	ATCC13883		> 64 µg/mL
O=C(O)c1cn(C2CC2)c2cc(N3CCNCC3)c(F)cc2c1=O	broth dilution	ATCC27736	16 h	0.1 µM
